Measured values from ChEMBL document CHEMBL3425455, “Short Hydrophobic Peptides with Cyclic Constraints Are Potent Glucagon-like Peptide-1 Receptor (GLP-1R) Agonists” (J Med Chem, 2015).
Positions of bridges follow the written chain, without caps; N, C: chain ends. Non-standard residues stand in square brackets, D forms with d. Residues, ends and D or L forms follow the SMILES beside them. Bip(2'-Et-4'-OMe) = CCc1cc(OC)ccc1-c1ccc(C[C@H](N)C(=O)O)cc1; Bip(2'-Me) = Cc1ccccc1-c1ccc(C[C@H](N)C(=O)O)cc1; αMePhe(2,6-F2) = C[C@](N)(Cc1c(F)cccc1F)C(=O)O; Tyr(3-I) = N[C@@H](Cc1ccc(O)c(I)c1)C(=O)O; αMePhe(2-F) = C[C@](N)(Cc1ccccc1F)C(=O)O; hhPhe = N[C@@H](CCCc1ccccc1)C(=O)O; Aad = N[C@@H](CCCC(=O)O)C(=O)O; Aib = CC(C)(N)C(=O)O

Experiments:
[1] = target: T1, Glucagon-like peptide 1 receptor (Homo sapiens, UniProt P43220); test: Agonist activity at human GLP-1R expressed in CHO cells assessed as cAMP accumulation incubated for 30 mins; type: functional, cell-based
T1 sequence (P43220 whole entry): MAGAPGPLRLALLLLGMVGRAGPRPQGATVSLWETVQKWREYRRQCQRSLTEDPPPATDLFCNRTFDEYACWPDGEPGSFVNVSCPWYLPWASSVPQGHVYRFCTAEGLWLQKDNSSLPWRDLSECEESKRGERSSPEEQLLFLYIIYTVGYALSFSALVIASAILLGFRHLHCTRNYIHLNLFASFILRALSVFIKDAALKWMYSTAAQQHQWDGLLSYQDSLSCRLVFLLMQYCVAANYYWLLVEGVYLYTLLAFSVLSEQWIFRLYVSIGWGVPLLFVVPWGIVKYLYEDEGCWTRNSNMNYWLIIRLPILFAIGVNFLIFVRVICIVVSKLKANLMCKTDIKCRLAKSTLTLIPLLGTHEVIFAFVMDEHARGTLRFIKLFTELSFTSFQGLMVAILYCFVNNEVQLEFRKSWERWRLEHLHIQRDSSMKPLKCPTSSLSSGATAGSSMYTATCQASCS
Method in brief: (§1)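 CHO cells stably expressing human GLP-1R, grown in DMEM/F12 with GlutaMAX, PenStrep and Geneticin, were lifted and resuspended in HBSS with 5.56 mM glucose, 0.1% BSA, 0.5 mM IBMX, 5 mM HEPES (final). 1000 cells/well were exposed to compound (10 μM to 100 fM) for 30 min at room temperature. After lysis with tracer/ULight reagents (2 h, room temperature), cAMP was read by LANCE Ultra TR-FRET. Values are geometric means with standard error.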

[2] = target: T1, Glucagon-like peptide 1 receptor; test: Agonist activity at human GLP-1R expressed in CHO cells assessed as cAMP accumulation incubated for 30 mins relative to GLP1; type: functional, cell-based; method in brief: as §1
[3] = target: T1, Glucagon-like peptide 1 receptor; test: Displacement of [125I]-18 from human GLP-1R expressed in CHO cell membranes incubated for 120 mins by scintillation counting based radioligand binding assay
[4] = target: T1, Glucagon-like peptide 1 receptor; test: Ratio of Ki for displacement of [125I]-18 from human GLP-1R expressed in CHO cell membranes by scintillation counting based radioligand binding assay to EC50 for Agonist activity at human GLP-1R expressed in CHO cells assessed as cAMP accumulation

Row | EC50 [1] [nM] | Activity [2] [%] | Ki [3] [nM] | Ratio [4] | Structure (SMILES)
1 | 730 | > 85 | > 8000 | – | CCc1cc(OC)ccc1-c1ccc(C[C@H](NC(=O)[C@H](CC(=O)O)NC(=O)[C@H](CO)NC(=O)[C@@H](NC(=O)[C@](C)(Cc2ccccc2F)NC(=O)[C@H]2CSSCC[C@H](NC(=O)[C@@H](N)Cc3cnc[nH]3)C(=O)N[C@@H](CCC(=O)O)C(=O)NCC(=O)N2)[C@@H](C)O)C(=O)N[C@@H](CCCc2ccccc2)C(N)=O)cc1
2 | 320 | > 85 | 1200 | – | CCc1cc(OC)ccc1-c1ccc(C[C@H](NC(=O)[C@@H]2CCCCNC(=O)C[C@H](NC(=O)CNC(=O)[C@H](CCC(=O)O)NC(=O)C(C)(C)NC(=O)[C@@H](N)Cc3cnc[nH]3)C(=O)N[C@@](C)(Cc3ccccc3F)C(=O)N[C@@H]([C@@H](C)O)C(=O)N[C@@H](CO)C(=O)N2)C(=O)N[C@@H](CCCc2ccccc2)C(N)=O)cc1 (H-H[Aib]EGD[αMePhe(2-F)]TSK[Bip(2'-Et-4'-OMe)][hhPhe]-NH2; lactam 5-9)
3 | 0.045 | > 85 | 6 | – | CCc1cc(OC)ccc1-c1ccc(C[C@H](NC(=O)[C@H](CC(=O)O)NC(=O)[C@H](CO)NC(=O)[C@@H](NC(=O)[C@](C)(Cc2ccccc2F)NC(=O)[C@@H](NC(=O)CNC(=O)[C@H](CCC(=O)O)NC(=O)C(C)(C)NC(=O)[C@@H](N)Cc2cnc[nH]2)[C@@H](C)O)[C@@H](C)O)C(=O)N[C@@H](Cc2ccc(O)c(I)c2)C(N)=O)cc1 (H-H[Aib]EGT[αMePhe(2-F)]TSD[Bip(2'-Et-4'-OMe)][Tyr(3-I)]-NH2)
4 | 430 | > 85 | 320 | – | CCc1cc(OC)ccc1-c1ccc(C[C@H](NC(=O)[C@@H]2CCCCNC(=O)CC[C@H](NC(=O)CNC(=O)[C@H](CCC(=O)O)NC(=O)C(C)(C)NC(=O)[C@@H](N)Cc3cnc[nH]3)C(=O)N[C@@](C)(Cc3ccccc3F)C(=O)N[C@@H]([C@@H](C)O)C(=O)N[C@@H](CO)C(=O)N2)C(=O)N[C@@H](CCCc2ccccc2)C(N)=O)cc1 (H-H[Aib]EGE[αMePhe(2-F)]TSK[Bip(2'-Et-4'-OMe)][hhPhe]-NH2; lactam 5-9)
5 | 1.8 | > 85 | 130 | – | CCc1cc(OC)ccc1-c1ccc(C[C@H](NC(=O)[C@H](CC(=O)O)NC(=O)[C@H](CO)NC(=O)[C@@H](NC(=O)[C@](C)(Cc2ccccc2F)NC(=O)[C@H]2CCSSCC[C@H](NC(=O)[C@@H](N)Cc3cnc[nH]3)C(=O)N[C@@H](CCC(=O)O)C(=O)NCC(=O)N2)[C@@H](C)O)C(=O)N[C@@H](CCCc2ccccc2)C(N)=O)cc1
6 | 10 | > 85 | 17 | – | CCc1cc(OC)ccc1-c1ccc(C[C@H](NC(=O)[C@@H]2CCC(=O)NCCCC[C@H](NC(=O)CNC(=O)[C@H](CCC(=O)O)NC(=O)C(C)(C)NC(=O)[C@@H](N)Cc3cnc[nH]3)C(=O)N[C@@](C)(Cc3ccccc3F)C(=O)N[C@@H]([C@@H](C)O)C(=O)N[C@@H](CO)C(=O)N2)C(=O)N[C@@H](CCCc2ccccc2)C(N)=O)cc1 (H-H[Aib]EGK[αMePhe(2-F)]TSE[Bip(2'-Et-4'-OMe)][hhPhe]-NH2; lactam 5-9)
7 | 0.73 | > 85 | 41 | – | CCc1cc(OC)ccc1-c1ccc(C[C@H](NC(=O)[C@H](CC(=O)O)NC(=O)[C@H](CO)NC(=O)[C@@H](NC(=O)[C@](C)(Cc2ccccc2F)NC(=O)[C@H]2CCSSCC[C@@H](NC(=O)[C@@H](N)Cc3cnc[nH]3)C(=O)N[C@@H](CCC(=O)O)C(=O)NCC(=O)N2)[C@@H](C)O)C(=O)N[C@@H](CCCc2ccccc2)C(N)=O)cc1
8 | 95 | > 85 | 300 | – | CCc1cc(OC)ccc1-c1ccc(C[C@H](NC(=O)[C@@H]2CCCC(=O)NCCCC[C@H](NC(=O)CNC(=O)[C@H](CCC(=O)O)NC(=O)C(C)(C)NC(=O)[C@@H](N)Cc3cnc[nH]3)C(=O)N[C@@](C)(Cc3ccccc3F)C(=O)N[C@@H]([C@@H](C)O)C(=O)N[C@@H](CO)C(=O)N2)C(=O)N[C@@H](CCCc2ccccc2)C(N)=O)cc1 (H-H[Aib]EGK[αMePhe(2-F)]TS[Aad][Bip(2'-Et-4'-OMe)][hhPhe]-NH2; lactam 5-9)
9 | 0.19 | > 85 | 0.66 | 3.5 | CCc1cc(OC)ccc1-c1ccc(C[C@H](NC(=O)[C@H](CC(=O)O)NC(=O)[C@H](CO)NC(=O)[C@@H](NC(=O)[C@](C)(Cc2c(F)cccc2F)NC(=O)[C@@H](NC(=O)CNC(=O)[C@H](CCC(=O)O)NC(=O)C(C)(C)NC(=O)[C@@H](N)Cc2cnc[nH]2)[C@@H](C)O)[C@@H](C)O)C(=O)N[C@@H](Cc2ccc(-c3ccccc3C)cc2)C(N)=O)cc1 (H-H[Aib]EGT[αMePhe(2,6-F2)]TSD[Bip(2'-Et-4'-OMe)][Bip(2'-Me)]-NH2)
10 | 110 | > 85 | 4800 | 43 | CCc1cc(OC)ccc1-c1ccc(C[C@H](NC(=O)[C@H](CC(=O)O)NC(=O)[C@H](CO)NC(=O)[C@@H](NC(=O)[C@](C)(Cc2ccccc2F)NC(=O)[C@H]2CSSCC[C@@H](NC(=O)[C@@H](N)Cc3cnc[nH]3)C(=O)N[C@@H](CCC(=O)O)C(=O)NCC(=O)N2)[C@@H](C)O)C(=O)N[C@@H](CCCc2ccccc2)C(N)=O)cc1
11 | 670 | > 85 | > 3100 | – | CCc1cc(OC)ccc1-c1ccc(C[C@H](NC(=O)[C@H](CC(=O)O)NC(=O)[C@H](CO)NC(=O)[C@@H](NC(=O)[C@](C)(Cc2ccccc2F)NC(=O)[C@@H]2CSSC[C@H](NC(=O)[C@@H](N)Cc3cnc[nH]3)C(=O)N[C@@H](CCC(=O)O)C(=O)NCC(=O)N2)[C@@H](C)O)C(=O)N[C@@H](CCCc2ccccc2)C(N)=O)cc1
12 | 81 | > 85 | 550 | – | CCc1cc(OC)ccc1-c1ccc(C[C@H](NC(=O)[C@H](CC(=O)O)NC(=O)[C@H](CO)NC(=O)[C@@H](NC(=O)[C@](C)(Cc2ccccc2F)NC(=O)[C@H]2CCSSC[C@@H](NC(=O)[C@@H](N)Cc3cnc[nH]3)C(=O)N[C@@H](CCC(=O)O)C(=O)NCC(=O)N2)[C@@H](C)O)C(=O)N[C@@H](CCCc2ccccc2)C(N)=O)cc1
13 | 200 | > 85 | 1700 | – | CCc1cc(OC)ccc1-c1ccc(C[C@H](NC(=O)[C@H](CC(=O)O)NC(=O)[C@H](CO)NC(=O)[C@@H](NC(=O)[C@](C)(Cc2ccccc2F)NC(=O)[C@@H]2CCSSCC[C@@H](NC(=O)[C@@H](N)Cc3cnc[nH]3)C(=O)N[C@@H](CCC(=O)O)C(=O)NCC(=O)N2)[C@@H](C)O)C(=O)N[C@@H](CCCc2ccccc2)C(N)=O)cc1
14 | 190 | > 85 | 980 | – | CCc1cc(OC)ccc1-c1ccc(C[C@H](NC(=O)[C@H](CC(=O)O)NC(=O)[C@H](CO)NC(=O)[C@@H](NC(=O)[C@](C)(Cc2ccccc2F)NC(=O)[C@H]2CCSSC[C@H](NC(=O)[C@@H](N)Cc3cnc[nH]3)C(=O)N[C@@H](CCC(=O)O)C(=O)NCC(=O)N2)[C@@H](C)O)C(=O)N[C@@H](CCCc2ccccc2)C(N)=O)cc1
15 | 390 | > 85 | 3000 | – | CCc1cc(OC)ccc1-c1ccc(C[C@H](NC(=O)[C@H](CC(=O)O)NC(=O)[C@H](CO)NC(=O)[C@@H](NC(=O)[C@](C)(Cc2ccccc2F)NC(=O)[C@@H]2CCSSCC[C@H](NC(=O)[C@@H](N)Cc3cnc[nH]3)C(=O)N[C@@H](CCC(=O)O)C(=O)NCC(=O)N2)[C@@H](C)O)C(=O)N[C@@H](CCCc2ccccc2)C(N)=O)cc1
16 | 68 | > 85 | 59 | – | CCc1cc(OC)ccc1-c1ccc(C[C@H](NC(=O)[C@@H]2CC(=O)NCCCC[C@H](NC(=O)CNC(=O)[C@H](CCC(=O)O)NC(=O)C(C)(C)NC(=O)[C@@H](N)Cc3cnc[nH]3)C(=O)N[C@@](C)(Cc3ccccc3F)C(=O)N[C@@H]([C@@H](C)O)C(=O)N[C@@H](CO)C(=O)N2)C(=O)N[C@@H](CCCc2ccccc2)C(N)=O)cc1 (H-H[Aib]EGK[αMePhe(2-F)]TSD[Bip(2'-Et-4'-OMe)][hhPhe]-NH2; lactam 5-9)
17 | 600 | > 85 | 2400 | – | CCc1cc(OC)ccc1-c1ccc(C[C@H](NC(=O)[C@H](CC(=O)O)NC(=O)[C@H](CO)NC(=O)[C@@H](NC(=O)[C@](C)(Cc2ccccc2F)NC(=O)[C@@H]2CSSC[C@@H](NC(=O)[C@@H](N)Cc3cnc[nH]3)C(=O)N[C@@H](CCC(=O)O)C(=O)NCC(=O)N2)[C@@H](C)O)C(=O)N[C@@H](CCCc2ccccc2)C(N)=O)cc1

Row | Structure (SMILES) | EC50 [1] [nM] | Activity [2] [%] | Ki [3] [nM] | Ratio [4]
18 | CCc1cc(OC)ccc1-c1ccc(C[C@H](NC(=O)[C@H](CC(=O)O)NC(=O)[C@H](CO)NC(=O)[C@@H](NC(=O)[C@](C)(Cc2ccccc2F)NC(=O)[C@@H](NC(=O)CNC(=O)[C@H](CCC(=O)O)NC(=O)C(C)(C)NC(=O)[C@@H](N)Cc2cnc[nH]2)[C@@H](C)O)[C@@H](C)O)C(=O)N[C@@H](CCCc2ccccc2)C(N)=O)cc1 (H-H[Aib]EGT[αMePhe(2-F)]TSD[Bip(2'-Et-4'-OMe)][hhPhe]-NH2) | 0.12 | > 85 | 0.57 | 3.5
